Measurements as given in PubChem BioAssay.
Inconclusive results are not listed.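 How the source made its calls, unless noted: active means RAM network inhibition above 8.4% in each of two replicates, 3 SD over the compound average; inconclusive means above 8.4% inhibition in only one replicate; inactive means 8.4% inhibition or less in each replicate.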

Columns and labels:
[1] = OD615 S. cerevisiae growth inhibition, permissive medium, pilot counter-assay, permissive growth control for S. cerevisiae lifespan shortening project (AID 705;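 active means growth inhibition above 25% in both replicates, a cutoff set 3 SD above the mean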); details: OD615, 24 h, at 10 µM, hits give high values
How it was run: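 System: Engineered DeaD yeast | Buffer or medium: SC raffinose/galactose permissive medium | Doses: 10 µM single dose, 0.25% DMSO | Times: 24 h exposure, 30 °C | Measured by: OD615 turbidity read | Read-out: Yeast growth inhibition indicated by reduced 24 h OD615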

[2] = Restrictive medium S. cerevisiae growth inhibition, OD615, pilot screen of yeast lifespan reduction project, restrictive growth control (AID 706;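 active means growth inhibition above a set limit, 3 SD over mean compound inhibition, in both replicates, cut at about 43% in these data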;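 further: modified DeaD lifespan yeast strain shifted to restrictive glucose medium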); details: OD615, 48 h, at 10 µM, hits give high values
How it was run: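 Assay system: engineered S. cerevisiae DeaD strain; Buffer or medium: CSMM-D glucose medium; Dosing: 10 µM compound, 0.25% DMSO; Times: cell pre-growth 4 h, compound exposure 48 h, 30 °C; Detection: absorbance (optical density) measured at 615 nm.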

[3] = viability gain of MRP-1-high H69AR cells under doxorubicin, pilot screen, MRP-1 activator project, CellTiter-Glo, duplicate (AID 807;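 active means viability increase at or above a cutoff of the median across tested compounds plus 3 SD, cut at about 8.5% in these data, passing the limit was not always enough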;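 further: compound pretreatment 18-22 h then 72 h combined with doxorubicin; 0% = doxorubicin alone and 100% = vehicle without doxorubicin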); details: H69AR viability with doxorubicin, CellTiter-Glo luminescence; at 10 µM; hits give high values
[4] = growth suppression of beta-catenin knockout HCT116, pilot screen, human colon tumor cells (AID 823;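 active means cell viability at or below a set limit in both duplicate runs, the limit being the all-compound median minus 4 SD, cut at about 23% in these data, passing the limit was not always enough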;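 further: 0% = wells killed by 20 µM Hyamine and 100% = untreated DMSO cell wells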); details: CellTiter-Glo, 60 h, at 10 µM, hits give low values
[5] = growth suppression of PTEN-deleted HCT116, pilot screen, cell-based, HCT116 clonal line, CellTiter-Glo (AID 824;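 active means viability at or below 27.92% in each of two runs, the all-compound median minus 4 SD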;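 further: 0% = 20 µM Hyamine control and 100% = vehicle cell control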); details: 60 h, at 10 µM, hits give low values
[6] = inhibitors of the yeast RAM network, pilot screen, dse1pr::URA3 reporter, 5-FOA selection (AID 869;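 active means inhibition over a set limit, the all-compound mean plus 3 SD, in both replicate runs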;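 further: 0% = DMSO wells with no growth and 100% = 10 µM 1-NA-PP1 with full growth; RAM network block rescues cells from 5-FOA so hits raise OD615 growth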); details: S. cerevisiae dse1pr::URA3 5-FOA growth, OD615, 2 d; at 10 µM; hits give high values; strain carries analog-sensitive mutant Cbk1 kinase
[7] = RAM signaling pathway blockade in yeast – S. cerevisiae, Pdr1DBD-CYC8 efflux-inhibited sensitized strain, primary screen (AID 1298);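 further: 0% = DMSO untreated cells without growth and 100% = 10 µM 1-NA-PP1 full growth; higher means more yeast growth rescued from 5-FOA killing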; details: S. cerevisiae cbk1-as DSE1-URA3 strain, 5-FOA growth OD615, 2 d; at 50 µM; hits give high values

Cc1cc(N2CCOCC2)c2c(N)c(Br)cc(C)c2n1
inactive: growth inhibition [1] -14% | growth inhibition [2] -15.8% | viability increase [3] -5.84% | viability [4] 80.1% | viability [5] 76.4% | inhibition [6] 1.16% | RAM network inhibition [7] 3.17%

O=C(c1ccc(S(=O)(=O)N2CCCCC2)cc1)N1CCN=C1SCc1cccnc1
inactive: growth inhibition [1] -1.57% | growth inhibition [2] -2.72% | viability increase [3] 1.27% | viability [4] 89.4% | viability [5] 89.3% | inhibition [6] 1.77% | RAM network inhibition [7] 4.85%

CCOC(=O)c1cnc2c(Cl)cc(Cl)cc2c1NCCOCCO
inactive: growth inhibition [1] 1.23% | growth inhibition [2] -11.6% | viability increase [3] -5.62% | viability [4] 81.8% | viability [5] 74.4% | inhibition [6] -0.09% | RAM network inhibition [7] 2.56%

CCOC(=O)C1CCN(S(=O)(=O)c2cc(Br)cc3c2N(C(C)=O)C(C)C3)CC1 (stereo not drawn)
inactive: growth inhibition [1] -11.1% | growth inhibition [2] -29% | viability increase [3] 0.29% | viability [4] 93.4% | viability [5] 93.2% | inhibition [6] 1.19% | RAM network inhibition [7] 11.2%

O=C(NC1CCCc2ccccc21)c1cccnc1 (stereo not drawn)
inactive: growth inhibition [1] -4.71% | growth inhibition [2] -1.41% | viability increase [3] -1.04% | viability [4] 91.4% | viability [5] 93% | inhibition [6] 1.98% | RAM network inhibition [7] 0.22%

O=C1CC(NCc2ccc3c(c2)OCO3)C(=O)N1CCc1ccccc1 (stereo not drawn)
inactive: growth inhibition [1] -16% | growth inhibition [2] -11.1% | viability increase [3] -2.06% | viability [4] 102% | viability [5] 104% | inhibition [6] 1.88% | RAM network inhibition [7] 0.51%

COc1ccc(-n2c(Cc3cccn3C)nnc2SCC(=O)Nc2ccccc2C)cc1
inactive: growth inhibition [1] -11.6% | growth inhibition [2] 11.1% | viability increase [3] -2.39% | viability [4] 86% | viability [5] 81.7% | inhibition [6] 1.33% | RAM network inhibition [7] 7.38%

O=C(NCC1CCCO1)c1ccc(CS(=O)(=O)c2ccc(Br)cc2)o1 (stereo not drawn)
inactive: growth inhibition [1] -9.31% | growth inhibition [2] -13.1% | viability increase [3] -1.53% | viability [4] 97.8% | viability [5] 97.9% | inhibition [6] 1.06% | RAM network inhibition [7] 2.45%

CCOC(=O)N1CCC(NC(=O)c2cc3c(-c4ccccc4F)nn(C)c3s2)CC1
inactive: growth inhibition [1] -7.38% | growth inhibition [2] -13.5% | viability increase [3] -3.97% | viability [4] 75.6% | viability [5] 84.2% | inhibition [6] 1.74% | RAM network inhibition [7] 0.42%

CCN(CC)CCCNC(=O)c1cc2c(=O)n(C)c3ccccc3c2n1C
inactive: growth inhibition [1] -6.05% | growth inhibition [2] -3.57% | viability increase [3] -6.34% | viability [4] 55.8% | viability [5] 58.4% | inhibition [6] -0.125% | RAM network inhibition [7] 2.21%

C1CCC2(CC1)C1=C(CCCC1)Nc1nnnn12
inactive: growth inhibition [1] -4.35% | growth inhibition [2] 1.16% | viability increase [3] -1.07% | viability [4] 93.5% | viability [5] 87.8% | inhibition [6] 2.16% | RAM network inhibition [7] 5.77%

O=C1CC(c2ccc(Cl)c(Cl)c2)CC(O)=C1C=NCCN1CCNCC1 (stereo not drawn)
inactive: growth inhibition [1] -11.8% | growth inhibition [2] -7.73% | viability increase [3] -1.07% | viability [4] 90.4% | viability [5] 96.6% | inhibition [6] 0.46% | RAM network inhibition [7] -1.78%

Cn1c(NC(=O)c2ccccc2F)cc(=O)n(C)c1=O
inactive: growth inhibition [1] -0.14% | growth inhibition [2] -2.47% | viability increase [3] 0.23% | viability [4] 101% | viability [5] 106% | inhibition [6] 0.595% | RAM network inhibition [7] -1.63%

CCCC(=O)NCCc1nc2ccccc2n1CCC
inactive: growth inhibition [1] -7.3% | growth inhibition [2] 2.73% | viability increase [3] 0.5% | viability [4] 102% | viability [5] 101% | inhibition [6] 2.72% | RAM network inhibition [7] -1.16%

CSc1ccc(CN2CCC(O)CC2)cc1
inactive: growth inhibition [1] -12.7% | growth inhibition [2] -15.8% | viability increase [3] -0.93% | viability [4] 102% | viability [5] 100% | inhibition [6] 1.4% | RAM network inhibition [7] 5.11%

Cc1ccc(OC(=O)CCC(=O)Nc2ccc(S(=O)(=O)Nc3cc(C)on3)cc2)cc1
inactive: growth inhibition [1] -2.27% | growth inhibition [2] 0.38% | viability increase [3] -1.11% | viability [4] 109% | viability [5] 106% | inhibition [6] 0.875% | RAM network inhibition [7] 3.97%

CN(CCC#N)C(=O)Cn1nc(Cc2ccncc2)c2ccccc2c1=O
inactive: growth inhibition [1] -2.53% | growth inhibition [2] -1.35% | viability increase [3] 0.95% | viability [4] 102% | viability [5] 95.6% | inhibition [6] 0.515% | RAM network inhibition [7] 0.16%

CCOc1ccc(C2CC(c3ccc(OC)cc3)n3ncnc3N2)cc1 (stereo not drawn)
inactive: growth inhibition [1] 1.92% | growth inhibition [2] 21% | viability increase [3] 0.61% | viability [4] 104% | viability [5] 99% | inhibition [6] -0.22% | RAM network inhibition [7] 4.99%

CC1CCN(C(C(=O)Nc2ccc3c(c2)OCO3)c2ccccc2)CC1 (stereo not drawn)
inactive: growth inhibition [1] 3.37% | growth inhibition [2] 10.4% | viability increase [3] -2.94% | viability [4] 83.8% | viability [5] 78.7% | inhibition [6] 2.49% | RAM network inhibition [7] 4.49%

Cc1cc(N2C(=O)C3C4c5ccccc5C(c5ccccc54)C3C2=O)no1 (stereo not drawn)
inactive: growth inhibition [1] -9.23% | growth inhibition [2] -12.7% | viability increase [3] -2.14% | viability [4] 80.2% | viability [5] 90.7% | inhibition [6] 0.02% | RAM network inhibition [7] 5.19%

CCOc1cccc(NC(=O)c2ccc(S(=O)(=O)N(C)C)cc2)c1
inactive: growth inhibition [1] -7.19% | growth inhibition [2] -8.01% | viability increase [3] -2.48% | viability [4] 98.6% | viability [5] 92.4% | inhibition [6] 0.83% | RAM network inhibition [7] 6%

COc1ccc(Cl)cc1NC(=O)c1cnc2n(c1=O)CCS2
inactive: growth inhibition [1] -7.35% | growth inhibition [2] 3.42% | viability increase [3] -4.43% | viability [4] 94.5% | viability [5] 89.2% | inhibition [6] 2.78% | RAM network inhibition [7] 3.81%

Cc1cc(C)nc(SCC(=O)OCN2C(=O)c3ccccc3C2=O)n1
inactive: growth inhibition [1] -19.7% | growth inhibition [2] -18.3% | viability increase [3] -1.63% | viability [4] 91.6% | viability [5] 91.6% | inhibition [6] 0.15% | RAM network inhibition [7] 3.15%

O=C(NCc1ccco1)N1c2ccccc2Sc2ccccc21
inactive: growth inhibition [1] -12.9% | growth inhibition [2] -8.64% | viability increase [3] -4.68% | viability [4] 88% | viability [5] 91.6% | inhibition [6] 0.805% | RAM network inhibition [7] 4.32%
